What was measured:
[1] = The compound was evaluated for its eotaxin-induced chemotaxis; type: functional, Homo sapiens
How it was run: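 Freshly isolated human eosinophils at 1×10^6 cells/mL in RPMI 1640/0.1% BSA; cells and 20 nM human eotaxin each mixed 1:1 with compound-containing medium. Eotaxin/compound in the lower well, cells/compound above, across a 5 μm PVP-free polycarbonate filter, 45 min at 37 °C. Filter wiped, dried and Wright Giemsa-stained; migrated cells counted by microscopy.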

[2] = molecular target: T1, C-C chemokine receptor type 3 (Homo sapiens, UniProt P51677); assay: Inhibitory activity against recombinant human Chemokine receptor type 3 (CCR3) expressed in chinese hamster ovary cells; type: cell-based, CHO
T1 sequence (P51677 whole entry): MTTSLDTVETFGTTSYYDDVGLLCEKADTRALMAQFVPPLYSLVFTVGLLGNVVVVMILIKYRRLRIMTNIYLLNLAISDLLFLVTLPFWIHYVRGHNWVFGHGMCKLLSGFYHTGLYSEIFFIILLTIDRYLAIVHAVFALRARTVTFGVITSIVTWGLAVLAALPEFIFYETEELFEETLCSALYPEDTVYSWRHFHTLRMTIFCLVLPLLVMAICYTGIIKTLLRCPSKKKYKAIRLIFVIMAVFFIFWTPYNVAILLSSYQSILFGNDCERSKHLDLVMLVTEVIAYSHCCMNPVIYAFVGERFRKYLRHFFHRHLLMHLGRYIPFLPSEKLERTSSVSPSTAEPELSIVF
How it was run: (§1)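 CHO cells transfected with human CCR3, 5×10^5 per well, incubated 30 min at room temperature with 150 pM (final) 125I-labeled human eotaxin and compound. Binding buffer: RPMI 1640 with 0.5% BSA, 20 mM HEPES, 5 mM MgCl2. Filtration on protamine-treated filter plates, washed with binding buffer plus 0.5 M NaCl, filter counted. Nonspecific binding defined with 100 nM eotaxin. Percent inhibition taken against compound-free total binding. IC50 values are the mean of usually three determinations.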

[3] = The compound was evaluated for its intracellular calcium mobilization; type: functional, cell-based; details: Homo sapiens
How it was run: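 Freshly isolated human eosinophils loaded with 5 μM fluo-3 for 60 min at 37 °C, washed, then plated at 2×10^5/well in phenol red-free binding buffer. Compound or buffer added for 5 min, then eotaxin to 10 nM final, read on FLIPR. Base-to-peak fluorescence shift measured in duplicate; inhibition at graded concentrations expressed as percent of the compound-free eotaxin control to give IC50.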

[4] = molecular target: T2, C-C chemokine receptor type 3 (Homo sapiens) (UniProt P51677); assay: Evaluated for its inhibitory activity against human Chemokine receptor type 3 expressed in chinese hamster ovary cells at 5 uM; type: cell-based; details: CHO; how it was run: as §1
T2 sequence (whole entry): T1 sequence (P51677 whole entry)

[5] = molecular target: T1, C-C chemokine receptor type 3; assay: Evaluated for its inhibitory activity against human Chemokine receptor type 3 expressed in chinese hamster ovary cells; type: cell-based, CHO
How it was run: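 Competition binding on CHO cells transfected with human CCR3, 5×10^5 cells per well, against 125I-human eotaxin at 150 pM final. Binding buffer: RPMI 1640 with 0.5% BSA, 20 mM HEPES, 5 mM MgCl2. Incubated 30 min at room temperature, then filtered on protamine-treated plates and washed with buffer plus 0.5 M NaCl before counting. Background binding defined with 100 nM eotaxin. Percent inhibition taken against the compound-free total. Values usually mean of three determinations.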

[6] = molecular target: T2, C-C chemokine receptor type 3 (Homo sapiens); assay: Evaluated for its inhibitory activity against Chemokine receptor type 3 at 5 uM; how it was run: as §1
[7] = molecular target: T2, C-C chemokine receptor type 3 (Homo sapiens); assay: Evaluated for % inhibitory activity against human Chemokine receptor type 3 expressed in chinese hamster ovary cells; type: cell-based; details: CHO; concentration not given here; how it was run: as §1
[8] = molecular target: T2, C-C chemokine receptor type 3 (Homo sapiens); assay: Evaluated for its % inhibitory activity against human Chemokine receptor type 3 expressed in chinese hamster ovary cells; type: cell-based; details: CHO; concentration not given here; how it was run: as §1
[9] = molecular target: T3, C-C chemokine receptor type 1 (Homo sapiens, UniProt P32246); assay: Inhibitory activity against human Chemokine receptor type 1 expressed in chinese hamster ovary cells; type: cell-based, CHO
T3 sequence (P32246 whole entry): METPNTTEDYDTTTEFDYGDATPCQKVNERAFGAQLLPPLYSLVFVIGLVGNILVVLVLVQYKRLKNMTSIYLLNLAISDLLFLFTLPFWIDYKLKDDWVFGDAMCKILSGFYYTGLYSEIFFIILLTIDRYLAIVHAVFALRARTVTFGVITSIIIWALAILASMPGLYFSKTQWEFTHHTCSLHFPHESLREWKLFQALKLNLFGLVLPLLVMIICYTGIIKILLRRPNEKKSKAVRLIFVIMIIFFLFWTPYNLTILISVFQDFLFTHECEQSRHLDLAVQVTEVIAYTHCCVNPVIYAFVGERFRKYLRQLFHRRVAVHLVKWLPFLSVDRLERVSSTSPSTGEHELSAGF

[10] = molecular target: T2, C-C chemokine receptor type 3 (Homo sapiens); assay: Evaluated for its inhibitory activity against human Chemokine receptor type 3 expressed in chinese hamster ovary cells at 10 uM; type: cell-based; details: CHO; how it was run: as §1
[11] = molecular target: T2, C-C chemokine receptor type 3 (Homo sapiens); assay: Evaluated for its % inhibitory activity against Chemokine receptor type 3 at 5 uM; how it was run: as §1

| SMILES | IC50 [2] [µM] | IC50 [9] [µM] | also measured |
| --- | --- | --- | --- |
| CC(=O)c1cccc(NC(=O)Nc2cccc(C(N)=O)c2CN2CCC(Cc3ccc(F)cc3)CC2)c1 | 0.002 | – | IC50 [1]: 0.046 µM; IC50 [3]: 0.0059 µM |
| CNC(=O)c1cccc(NC(=O)Nc2ccccc2)c1CN1CCC(Cc2ccc(F)cc2)CC1 | 0.002 | – | IC50 [3]: 0.0043 µM |
| O=C(Nc1cc(F)ccc1F)Nc1ccccc1CN1CCN(Cc2ccccc2)CC1 | – | – | inhibition [4]: 28% |
| N#Cc1cccc(NC(=O)Nc2ccc(CN3CCC(Cc4ccccc4)CC3)cc2)c1 | – | – | inhibition [4]: 47% |
| COC(=O)c1cccc(NC(=O)Nc2cccc(C(C)=O)c2)c1CN1CCC(Cc2ccc(F)cc2)CC1 | 0.008 | – | IC50 [1]: 0.076 µM; IC50 [3]: 0.0082 µM |
| CNC(=O)c1ccc(NC(=O)Nc2cccc(C(C)=O)c2)c(CN2CCC(Cc3ccc(F)cc3)CC2)c1 | 0.008 | – | IC50 [3]: 0.0118 µM |
| OC1(c2ccc(Cl)cc2)CCN(Cc2ccccc2)CC1 | – | – | IC50 [5]: 18.7 µM |
| O=C(Nc1ccccc1)Nc1ccccc1/C(CN1CCC(Cc2ccccc2)CC1)=N\O | – | – | inhibition [6]: 59% |
| CC(=O)c1cccc(NC(=O)Nc2ccccc2CCN2CCC(Cc3ccc(F)cc3)CC2)c1 | 0.0026 | – | IC50 [1]: 0.071 µM |
| COc1ccc(NC(=O)Nc2ccc(CN3CCC(Cc4ccccc4)CC3)cc2)cc1 | – | – | inhibition [7]: 48% |
| CNC(=O)c1cccc(NC(=O)Nc2cccc(C#N)c2)c1CN1CCC(Cc2ccc(F)cc2)CC1 | 0.001 | – | IC50 [3]: 0.0053 µM |
| COC(=O)c1ccc(CN2CCC(Cc3ccccc3)CC2)c(NC(=O)Nc2cccc(C#N)c2)c1 | – | – | inhibition [8]: 72% |
| O=C(Nc1ccccc1)Nc1ccccc1CN1CCC(Cc2ccccc2)CC1 | 0.9 | > 10 | – |
| O=C(NCCc1ccc(F)cc1)NCC(CCCN1CCC(O)(c2ccc(Cl)cc2)CC1)(c1ccccc1)c1ccccc1 | 2.2 | 0.295 | – |
| OC1(c2ccc(Cl)cc2)CCN(CCc2ccccc2)CC1 | – | – | inhibition [10]: 19% |
| O=C(NCC(CCCN1CCC(O)(c2ccc(Cl)cc2)CC1)(c1ccccc1)c1ccccc1)Nc1cccc(C(F)(F)F)c1 | 19.3 | 1.41 | – |
| COc1ccc(NC(=O)Nc2ccccc2CN2CCC(Cc3ccccc3)CC2)cc1 | 0.75 | > 10 | – |
| c1ccc(CCCCN2CCC(Cc3ccccc3)CC2)cc1 | 3.8 | > 50 | – |
| N#Cc1cccc(NC(=O)Nc2ccccc2CCN2CCC(Cc3ccccc3)CC2)c1 | 0.14 | > 10 | – |
| O=C(NCC1CCCCC1)NCC(CCCN1CCC(O)(c2ccc(Cl)cc2)CC1)(c1ccccc1)c1ccccc1 | 2.4 | 0.125 | – |
| O=C(Nc1cc(F)ccc1F)Nc1ccccc1CN1CCC(Cc2ccccc2)CC1 | 1.75 | > 50 | – |

| SMILES | IC50 [2] [µM] | IC50 [9] [µM] | also measured |
| --- | --- | --- | --- |
| N#CC(CCCN1CCC(Cc2ccccc2)CC1)(c1ccccc1)c1ccccc1 | 4.6 | > 50 | – |
| O=C(Nc1cc(F)ccc1F)Nc1ccccc1N1CCC(Cc2ccccc2)CC1 | – | – | inhibition [4]: 9% |
| N#Cc1cccc(NC(=O)Nc2ccccc2CN2CCC(Cc3ccccc3)CC2)c1 | 0.75 | > 10 | – |
| O=C(Nc1ccc2[nH]ncc2c1)Nc1ccccc1CN1CCC(Cc2ccccc2)CC1 | 0.45 | > 10 | – |
| O=C(NCc1ccccc1)NCC(CCCN1CCC(O)(c2ccc(Cl)cc2)CC1)(c1ccccc1)c1ccccc1 | 8.3 | < 0.78 | – |
| O=C(NCC(CCCN1CCC(O)(c2ccc(Cl)cc2)CC1)(c1ccccc1)c1ccccc1)Nc1ccc(C(F)(F)F)cc1 | 5.2 | 0.89 | – |
| O=C(NCC(CCCN1CCC(O)(c2ccc(Cl)cc2)CC1)(c1ccccc1)c1ccccc1)Nc1cc(F)ccc1F | 5.7 | 1.34 | – |
| O=C(Nc1cc(F)ccc1F)Nc1ccccc1C(O)CN1CCC(Cc2ccccc2)CC1 (centres undefined) | 0.41 | > 10 | – |
| CC(=O)c1cccc(NC(=O)Nc2ccc(C(N)=O)cc2CN2CCC(Cc3ccc(F)cc3)CC2)c1 | 0.003 | – | IC50 [3]: 0.0095 µM |
| O=C(NCCN1CCCCC1)Nc1ccccc1CN1CCC(Cc2ccccc2)CC1 | 7.6 | > 50 | – |
| O=C(Nc1ccccc1CN1CCC(Cc2ccccc2)CC1)NC1CCN(Cc2ccccc2)CC1 | 3.9 | > 50 | – |
| COC(=O)N1CCC(NC(=O)NCC(CCCN2CCC(O)(c3ccc(Cl)cc3)CC2)(c2ccccc2)c2ccccc2)CC1 | 5.3 | 0.5 | – |
| CNC(=O)NCC(CCCN1CCC(O)(c2ccc(Cl)cc2)CC1)(c1ccccc1)c1ccccc1 | 8.3 | < 0.78 | – |
| CNC(=O)c1cccc(NC(=O)Nc2cccc(C(C)=O)c2)c1CN1CCC(Cc2ccc(F)cc2)CC1 | 0.001 | – | IC50 [1]: 0.03 µM; IC50 [3]: 0.0014 µM |
| CNC(=O)c1cccc(NC(=O)Nc2cccc(OC)c2)c1CN1CCC(Cc2ccc(F)cc2)CC1 | 0.002 | – | IC50 [3]: 0.0042 µM |
| O=C(Nc1cc(F)ccc1F)Nc1ccccc1CN1CCC(O)(c2ccc(Cl)cc2)CC1 | – | – | inhibition [4]: 21% |
| O=C(NCCCCO)NCC(CCCN1CCC(O)(c2ccc(Cl)cc2)CC1)(c1ccccc1)c1ccccc1 | 5.95 | 0.24 | – |
| O=C(Nc1ccc(F)cc1F)Nc1ccccc1C(=O)CN1CCC(Cc2ccccc2)CC1 | – | – | inhibition [11]: 35% |
| c1ccc(CC2CCN(Cc3ccccc3)CC2)cc1 | 8.3 | > 50 | – |
| O=C(Nc1ccccc1)Nc1cccc(C(O)CN2CCC(Cc3ccccc3)CC2)c1 (centres undefined) | – | – | inhibition [4]: 71% |

Source: ChEMBL document CHEMBL1135587, “Discovery and structure-activity relationship of N-(ureidoalkyl)-benzyl-piperidines as potent small molecule CC chemokine receptor-3 (CCR3) antagonists” (J Med Chem, 2002)
